Measured values from different studies.
Compare with care: the assays were run in different laboratories.
Organism: Plasmodium falciparum
Read-out: parasite growth

CCN(CC)CCCC(C)Nc1ccnc2cc(Cl)ccc12 (stereo not shown)  IC50 (D6; blood stage): 0.02 µg/mL
CCN(CC)CCCC(C)Nc1ccnc2cc(Cl)ccc12 (stereo not shown)  IC50 (3D7; blood stage): 0.011 µM
COC1=CC(c2ccco2)=NC1=Cc1ccc(CCCCCCCCCC(C)O)[nH]1 (stereo not shown)  IC50 (DD2; drug-resistant strain, blood stage): > 2.5 µM
NC(N)=NC(=O)c1cc(C#Cc2ccc(C(F)(F)F)c(C(=O)Nc3ccccn3)c2)cc(C(F)(F)F)c1  IC50 (K1; drug-resistant strain, blood stage): 0.019 µM
CC(C)(C)C(O)C(Oc1ccc(-c2ccccc2)cc1)n1cncn1 (stereo not shown)  IC50 (SYBR Green; blood stage): 8.69 µM
CCCCCCCCCCOc1cc2c(O)c(C(=O)OCC)cnc2cc1OCC  IC50 (SYBR Green; 3D7; blood stage): < 0.0057 µM
CCN(CC)CCCC(C)Nc1ccnc2cc(Cl)ccc12 (stereo not shown)  IC50 (W2; drug-resistant strain, blood stage): 0.1 µg/mL
Brc1ccc2c(c1)nc(C1CCNCC1)n2Cc1ccccc1  IC50 (K1; drug-resistant strain, blood stage): 0.061 µM
CCN(CC)CCCC(C)Nc1ccnc2cc(Cl)ccc12 (stereo not shown)  IC50 (W2; 72 h; drug-resistant strain, blood stage): 0.155 µg/mL
Clc1ccc2c(nc(N3CCNCC3)n2Cc2ccccc2)c1Cl  IC50 (K1; drug-resistant strain, blood stage): 0.032 µM
COC1=CC(c2ccc[nH]2)=NC1=Cc1ccc(CCCCCCCCCCO)[nH]1  IC50 (7G8; drug-resistant strain, blood stage): 0.168 µM
OC(c1cc(C(F)(F)F)nc2c(C(F)(F)F)cccc12)C1CCCCN1 (stereo not shown)  IC50 (blood stage): 0.0372 µM
CCc1ccc(C2=NC(=Cc3ccc(CCCCCCCCCC(C)O)[nH]3)C(OC)=C2)[nH]1 (stereo not shown)  IC50 (7G8; drug-resistant strain, blood stage): 0.024 µM
COc1cc(CO)c(-c2ccc3c(c2O)[C@@H](C)N[C@H](C)C3)c2cccc(O)c12  IC50 (SYBR Green; W2; drug-resistant strain, blood stage): 0.303 µM
COC1=CC(c2ccc[nH]2)=NC1=Cc1ccc(CCCCCCCCCCCO)[nH]1  IC50 (7G8; drug-resistant strain, blood stage): 0.093 µM
Clc1ccc2c(c1)nc(NCCNCc1ccccc1)n2Cc1ccccc1  IC50 (K1; drug-resistant strain, blood stage): 0.212 µM
CCN(CC)CCCC(C)Nc1ccnc2cc(Cl)ccc12 (stereo not shown)  IC50 (7G8; drug-resistant strain, blood stage): 0.063 µM
CCN(CC)CCCC(C)Nc1ccnc2cc(Cl)ccc12 (stereo not shown)  IC50 (W2; drug-resistant strain): 0.31 µM
COC1=CC(c2cccn2C)=NC1=Cc1ccc(CCCCCCCCCC(C)O)[nH]1 (stereo not shown)  IC50 (7G8; drug-resistant strain, blood stage): 1 µM
Clc1ccc2c(c1)nc(C1CCNCC1)n2Cc1ccccc1  IC50 (K1; drug-resistant strain, blood stage): 0.076 µM
CC1=C(C)C(c2ccc[nH]2)=NC1=Cc1ccc(CCCCCCCCCC(C)O)[nH]1 (stereo not shown)  IC50 (7G8; drug-resistant strain, blood stage): 0.627 µM
CCN(CC)CCCC(C)Nc1ccnc2cc(Cl)ccc12 (stereo not shown)  IC50 (imaging; W2; 48 h; drug-resistant strain, blood stage): 0.234 µg/mL
